The list is not random: actives were taken first. Their share in the collection is about 2.1%.
dFosB act-1: mouse delta FosB homodimer activation; purified delta FosB, TAMRA-CDK5 oligo fluorescence polarization; percent of positive-control signal above neutral wells; AID 493131; P13346; actives 0.99% (n = 340,000); activation, % at 25 µM;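 active = mean activation above about 17%, with every replicate also reaching it, limit read from the data, passing the limit was not always enough; inconclusive = only one of the two conditions met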
SR-BI uptake up: activators of SR-BI mediated HDL lipid uptake; CHO ldlA[mSR-BI] cells, DiI-HDL uptake fluorescence, 3 h; 100 = double the neutral-control signal; activation, % at 12.5 µM; actives 0.096% (n = 320,000);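 active = mean replicate activation of at least 60% and every replicate at or above 60%; inconclusive = mean or all-replicate condition met, but not both; inactive = mean below 60% and not all replicates reaching 60%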;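 note: 0% = median plate neutral-control signal and 100% = twice that signal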
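material = CHO ldlA[mSR-BI] cells | medium = Ham's F12 with 0.5% BSA, HEPES 25 mM, pH 7.4 | reagent = fluorescent DiI-HDL, 10 µg/mL final | compound dosing = single-point compound dose | incubation = 3 h, 37 °C | measured by = bottom-read fluorescence, 550/595 nm | measure = HDL uptake via cellular fluorescence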
CDK5 p35 inh: CDK5/p35 (human) kinase inhibition; Q00535+Q15078; Recombinant CDK5/p35, ADP-Glo luminescence, 60 min; inhibition, % at 10 µM; actives 0.01% (n = 330,000);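 active = highest replicate inhibition of at least 50% and at least 75% of replicates reaching 50%; inconclusive = only one of the two criteria met; inactive = both criteria failed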;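 note: plate controls were DMSO neutral control for no effect and GW8510 at 10 µM for full effect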
PKA-R1A act: activates the PKA-R1A holoenzyme complex. activation, % at 11.4 µM. PKA-R1A dissociation, Cy5-IP20 fluorescence polarization; scaled: DMSO 0%, 113 µM cGMP 100%. AID 504707. P00514+P68181. actives 0.083% (n = 340,000);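 active = percent activation above the mean of all tested compounds plus 3 SD, cut at about 19% in these data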;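 note: higher means more PKAc released from R1A so a rise in polarization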
SR-BI DiI inh: mouse SR-BI HDL lipid transfer inhibition. Q61009. ldlA[mSR-BI] CHO cells, DiI-HDL uptake fluorescence, 3 h. inhibition, % at 12.5 µM. actives 0.96% (n = 320,000). AID 488896;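 active = mean replicate inhibition of at least 70% and a set share of replicates each scoring 70 or more; inconclusive = meets just one of the two criteria; inactive = fails both criteria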;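 note: 0% = median of neutral control wells and 100% = median of positive control wells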
Target sequence (Q61009 whole entry, looked up): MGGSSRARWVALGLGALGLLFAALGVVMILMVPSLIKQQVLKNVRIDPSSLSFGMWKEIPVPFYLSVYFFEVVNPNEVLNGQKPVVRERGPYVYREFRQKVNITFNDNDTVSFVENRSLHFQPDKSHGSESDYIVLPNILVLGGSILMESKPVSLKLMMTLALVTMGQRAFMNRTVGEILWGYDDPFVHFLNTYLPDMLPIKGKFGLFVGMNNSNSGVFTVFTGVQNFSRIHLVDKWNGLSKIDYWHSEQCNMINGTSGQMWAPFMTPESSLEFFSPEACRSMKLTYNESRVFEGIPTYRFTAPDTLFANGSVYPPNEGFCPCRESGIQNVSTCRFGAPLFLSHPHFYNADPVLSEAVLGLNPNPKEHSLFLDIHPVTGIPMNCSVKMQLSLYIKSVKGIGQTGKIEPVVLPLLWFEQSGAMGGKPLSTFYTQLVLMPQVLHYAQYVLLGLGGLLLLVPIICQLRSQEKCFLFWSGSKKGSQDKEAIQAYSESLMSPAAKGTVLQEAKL
PKA-R2B act: PKA-R2B complex activation; actives 0.079% (n = 340,000); PKA-R2B holoenzyme dissociation, Cy5-IP20 fluorescence polarization; R2B truncated from residue 108, S112A mutant; 0% DMSO only, 100% 113 µM cGMP; activation, % at 11.4 µM;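 active = activation above a cutoff set at the mean over all compounds plus 3 SD, cut at about 18% in these data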;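 note: higher means more holoenzyme dissociation and a rise in polarization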
dFosB act-2: enhances mouse delta FosB homodimer binding to DNA. purified delta FosB, TAMRA-CDK5 oligo fluorescence polarization; normalised: neutral wells 0, positive control 100. shares compounds with dFosB act-1. activation, % at 24.9 µM. 2,400 tested, under 10 active;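 active = highest replicate activation at or above 34% and every replicate reaching that threshold; inconclusive = meets only one of the two criteria; inactive = meets neither criterion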;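 note: higher polarization means more probe DNA bound by delta FosB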
Starred values were filed as active, the others as inactive; u = inconclusive; x = no result shown.

SMILES	dFosB act-1	SR-BI uptake up	CDK5 p35 inh	PKA-R1A act	SR-BI DiI inh	PKA-R2B act	dFosB act-2
Cc1cc(/C=N\NC(=O)COc2cccc3cccnc23)c(C)n1-c1ccc(Br)cc1	-13	-21	-1	-9	21	-3	x
CC(C)CCNC(=O)CCC(=O)NNc1nc2ccccc2c2nc(-c3ccccc3)nn12	56*	12	1	4	-12	4	6
CCCc1cc2c(cc1N(C)S(=O)(=O)c1ccccc1)OCO2	1	-10	0	-9	10	-8	x
COc1ccc(-c2cc3c(=O)n(CC(=O)Nc4ccc(C(C)=O)cc4)ncn3n2)cc1	74*	-13	-3	8	13	2	-2
Cc1cc2nc(-c3ccc(SCC(=O)Nc4ccc5c(c4)OCCO5)nc3)[nH]c2cc1C	32*	-23	0	-5	23	1	3
C=CCNc1nc(C(=O)OCC(=O)c2ccc(Cl)cc2)cs1	-12	-15	1	-3	15	-3	x
Cc1ccc(S(=O)(=O)NCCCN2CCCC2)cc1	-1	-5	-1	8	5	-4	x
CC(OC(=O)c1ccc(-c2ccc(O)cc2)cc1)C(=O)NC1CCCCC1C (configuration not stated)	8	-26	-1	10	26	-9	x
CNc1nc(N/N=C/c2ccc([N+](=O)[O-])cc2)nc(Nc2ccccc2)n1	41*	-51	0	4	51	-1	-9
COc1ccc(Cn2c(CCC(=O)Nc3ccccc3)nc3cccnc32)cc1	6	-26	0	-1	26	0	x
Cc1ccc(-c2nn(CC(=O)NC(C)c3ccccc3)c(=O)c3ccccc23)cc1 (configuration not stated)	28*	-10	1	-7	10	-24	-22
O=C(/C=C/c1cc2c(cc1Br)OCO2)NCc1ccc(F)cc1	25*	-27	0	-11	27	6	1
Cc1ccc(Nc2nc(N)nc(CSc3nnc(-c4ccncc4)o3)n2)cc1	66*	-17	0	7	17	-11	1
O=C(Nc1cccc(-c2cn3ccccc3n2)c1)c1cc2ccccc2oc1=O	61*	16	-4	5	-16	5	3
COc1cccc(-c2c(C(=O)N/N=C/c3ccsc3)nnn2-c2nonc2N)c1	20*	-13	x	0	13	0	2
O=C(N/N=C/c1cccc2nccnc12)c1ccccc1O	23*	x	0	5	x	-12	-4
O=C(COc1ccc2ccccc2c1)NC1=NCCS1	54*	11	-1	4	-11	-11	7
CCc1nnc(NC(=O)c2ccc(-c3cccc(C(F)(F)F)c3)o2)s1	19*	-2	0	2	2	-4	3
CCCc1c(O)nc(SCCN(CCC)CCC)[nH]c1=O	4	21	-1	-9	-21	-2	x
Cc1ccc(NC(=O)COc2ccccc2C(=O)Nc2ccccc2)cc1Cl	-3	21	1	-1	-21	-3	x
CCc1ccccc1NC(=O)Cn1nnc(C(=O)NCc2cccs2)c1N	40*	21	1	-4	-21	-1	0
C#CCOCCOCCOCCNc1nc(N2CCN(C(=O)CCCCCCCCCCNC(=O)[C@H]([C@@H](C)CC)n3cc(CCCCCN)nn3)CC2)nc(N2CCN(C(=O)CCCCCCCCCCNC(=O)[C@H]([C@@H](C)CC)n3cc(CCCCN=C(N)N)nn3)CC2)n1	-265	-40	8	0	40	7	x
C/C(=N\N=C(/N)SC1CC(=O)N(c2ccc(Cl)c(Cl)c2)C1=O)c1cccs1 (configuration not stated)	25*	-59	2	0	59	-6	3
O=C(Nc1ncc(Cc2cccc(Cl)c2Cl)s1)c1ccc([N+](=O)[O-])cc1	-1	-66	3	4	66	2	x
S=C(NCc1ccc2c(c1)OCO2)Nc1ccc(-c2nc3ccccc3[nH]2)cc1	32*	-3	1	-15	3	15	-9
SMILES	dFosB act-1	SR-BI uptake up	CDK5 p35 inh	PKA-R1A act	SR-BI DiI inh	PKA-R2B act	dFosB act-2
Cc1cc(C(=O)NC2CCCN(Cc3ccccc3F)C2)n[nH]1 (configuration not stated)	0	-56	1	2	56	-1	x
O=C(c1ccc(CS(=O)Cc2ccc(Cl)cc2)o1)N1CCN(C2CCCCC2)CC1 (configuration not stated)	x	x	x	4	x	0	x
Cn1nccc1C(=O)OCC(=O)Nc1ccccc1Cl	-2	15	3	2	-15	11	x
Cc1cc(CNC[C@H]2O[C@@H](n3cnc(C(N)=O)n3)[C@H](O)[C@@H]2O)c(C)n1-c1cccnc1	-6	-16	0	1	16	-17	x
CCC(C)NC(=O)Cn1c(=O)n(CCCCCC(=O)Nc2ccccc2)c(=O)c2sccc21 (configuration not stated)	18*	-14	-1	0	14	-4	0
Cc1ccc(S(=O)(=O)c2nc(Nc3ccccc3N3CCOCC3)sc2Cl)cc1	22*	-10	-1	6	10	9	3
Cc1ccc(S(=O)(=O)N(C)c2ccc(OC(=O)CN3C(=O)NC4(CCCC4)C3=O)cc2)cc1	-10	17	0	5	-17	5	x
Cc1ccccc1OCC(O)CN1CCN(CCN2C(=O)c3cccc4cccc(c34)C2=O)CC1 (configuration not stated)	50*	-44	0	6	44	-6	0
COC(=O)c1ccc(OCC(O)CN2CCN(C(=O)c3ccco3)CC2)c(OC)c1 (configuration not stated)	-9	2	1	9	-2	-4	x
CCOc1ccc(NC(=O)CN2CCN(CC(=O)c3ccc(OC)c(OC)c3)CC2)cc1	-7	-63	0	4	63	-6	x
CCCOc1ccc(C2c3c(oc4cc(C)c(C)cc4c3=O)C(=O)N2CCCN(C)C)cc1 (configuration not stated)	28*	10	0	8	-10	-5	2
N#Cc1ccc(C(=O)NCCCSc2ccccc2)cc1	-13	x	-1	-6	x	2	x
CCOc1ccc(NC(=O)C(=O)NCCN2CCN(S(=O)(=O)c3ccc(C)cc3)CC2)cc1	2	x	2	-2	x	6	x
